Activity calls are given as the source filed them. The calls are words filed in the database; no cut-off is given here.
Legend:
[1] = Selectivity index, ratio of IC50 for human A549 to IC50 for human A498 cells
[2] = molecular target: Speckle-type POZ protein (Homo sapiens) (UniProt O43791); test: Inhibition of SPOP signalling in human OS-RC2 cells assessed as effect on total ERK level at 0.5 to 15 uM incubated for 12 hrs by Western blot analysis; format: cell-based
Summary of the method: (§1)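 Cells exposed 12 hr to inhibitor at graded concentrations, RIPA lysates normalized by BCA. 12% SDS-PAGE, nitrocellulose transfer, milk block, primary antibody at 4 °C overnight, HRP secondary, ECL. GAPDH loading control.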

[3] = molecular target: Speckle-type POZ protein (Homo sapiens) (UniProt O43791); test: Inhibition of SPOP signalling in human A498 cells assessed as effect on total AKT level at 0.5 to 10 uM incubated for 12 hrs by Western blot analysis; format: cell-based; summary of the method: as §1
[4] = molecular target: Speckle-type POZ protein (Homo sapiens) (UniProt O43791); test: Binding affinity to recombinant N-terminal GST/His-tagged SPOP (unknown origin) MATH binding domain expressed in Escherichia coli BL21 (DE3) assessed as change in melting temperature at 10 fold compound by SYPRO Orange dye based differential scanning fluorimetry (reference value: -1.7 degreeC)
[5] = molecular target: Speckle-type POZ protein (Homo sapiens) (UniProt O43791); test: Binding affinity to recombinant N-terminal GST/His-tagged MATH binding domain SPOP (unknown origin) expressed in Escherichia coli BL21 (DE3) assessed as change in melting temperature at 20 fold compound incubated for 15 mins by nano differential scanning fluorimetry (reference value: -3.8 degreeC)
[6] = molecular target: Speckle-type POZ protein (Homo sapiens) (UniProt O43791); test: Inhibition of SPOP signalling in human A498 cells assessed as accumulation of DUSP7 incubated for 12 hrs by Western blot analysis; format: cell-based; summary of the method: as §1
[7] = tested on: Hs 766; test: Cytotoxicity against human Hs766T cells assessed as reduction in cell viability incubated for 72 hrs by MTT assay; format: cell-based; conditions: Hs 766, 72 h
Summary of the method: (§2)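 Cells maintained in DMEM/10% FBS at 37 °C, 5% CO2. Cell proliferation quantified by MTT after 72 hr compound exposure, A490 read. Untreated cells = 100%. Mean ± SD, n = 3.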

[8] = molecular target: Speckle-type POZ protein (Homo sapiens) (UniProt O43791); test: Inhibition of SPOP signalling in human OS-RC2 cells assessed as accumulation of DUSP7 incubated for 12 hrs by Western blot analysis; format: cell-based; summary of the method: as §1
[9] = tested on: OS-RC-2; test: Antiproliferative activity against human OS-RC2 cells assessed as reduction in cell viability incubated for 72 hrs by MTT assay; format: functional, cell-based; conditions: OS-RC-2, 72 h
Summary of the method: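 MTT read-out. Cells seeded at 1,000-2,200/well, grown 12 hr at 37 °C before compound, then exposed 72 hr. MTT for 4 hr, formazan dissolved in DMSO, A490 read. Untreated cells = 100% proliferation. IC50 quantitated; mean ± SD, n = 3.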

[10] = tested on: OS-RC-2; test: Inhibition of colony formation in human OS-RC2 cells at 1 to 5 uM incubated for 12 days by crystal violet dye based assay; format: functional, cell-based
Summary of the method: (§3)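 Cells seeded at 1,000/well, grown 12 days at 37 °C, 5% CO2, medium renewed every 3 days. Fixed with 10% acetic acid/10% methanol for 15 min, stained with 1% crystal violet for 10 min.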

[11] = molecular target: Speckle-type POZ protein (Homo sapiens) (UniProt O43791); test: Inhibition of SPOP signalling in human A498 cells assessed as accumulation of PTEN incubated for 12 hrs by Western blot analysis; format: cell-based
Summary of the method: (§4)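 Cells treated with SPOP inhibitor at different concentrations for 12 hr, lysed in RIPA, protein by BCA. Samples run on 12% SDS-PAGE, blotted to nitrocellulose, primary antibody overnight at 4 °C, HRP secondary, ECL detection. GAPDH loading control. Triplicate experiments.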

[12] = molecular target: Speckle-type POZ protein (Homo sapiens) (UniProt O43791); test: Inhibition of SPOP signalling in human OS-RC2 cells assessed as accumulation of PTEN incubated for 12 hrs by Western blot analysis; format: cell-based; summary of the method: as §4
[13] = Selectivity index, ratio of IC50 for human Hs766T to IC50 for human A498 cells
[14] = molecular target: Speckle-type POZ protein (Homo sapiens) (UniProt O43791); test: Inhibition of SPOP signalling in human OS-RC2 cells assessed as effect of PTEN mRNA expression at 1 to 10 uM incubated for 12 hrs by qRT-PCR analysis; format: cell-based
[15] = Selectivity index, ratio of IC50 for human U251 to IC50 for human A498 cells
[16] = molecular target: T1, Speckle-type POZ protein/PTEN (Homo sapiens) (UniProt P60484+O43791); test: Inhibition of SPOP/PTEN interaction in human HEK293T cells assessed as reduction in SPOP level incubated for 12 hr by co-immunoprecipitation based Western blot analysis
T1 sequence (O43791 whole entry, looked up): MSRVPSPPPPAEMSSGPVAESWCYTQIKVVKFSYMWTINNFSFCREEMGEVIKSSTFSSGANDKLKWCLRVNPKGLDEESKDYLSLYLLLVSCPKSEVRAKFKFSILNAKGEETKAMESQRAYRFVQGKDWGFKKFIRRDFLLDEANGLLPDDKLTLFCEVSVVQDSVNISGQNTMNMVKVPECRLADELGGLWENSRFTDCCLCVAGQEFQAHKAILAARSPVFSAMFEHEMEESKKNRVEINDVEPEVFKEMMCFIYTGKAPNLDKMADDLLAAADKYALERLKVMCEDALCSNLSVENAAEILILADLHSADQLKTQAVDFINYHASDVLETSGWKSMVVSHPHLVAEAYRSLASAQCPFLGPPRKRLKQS
T1 sequence (P60484 whole entry, looked up): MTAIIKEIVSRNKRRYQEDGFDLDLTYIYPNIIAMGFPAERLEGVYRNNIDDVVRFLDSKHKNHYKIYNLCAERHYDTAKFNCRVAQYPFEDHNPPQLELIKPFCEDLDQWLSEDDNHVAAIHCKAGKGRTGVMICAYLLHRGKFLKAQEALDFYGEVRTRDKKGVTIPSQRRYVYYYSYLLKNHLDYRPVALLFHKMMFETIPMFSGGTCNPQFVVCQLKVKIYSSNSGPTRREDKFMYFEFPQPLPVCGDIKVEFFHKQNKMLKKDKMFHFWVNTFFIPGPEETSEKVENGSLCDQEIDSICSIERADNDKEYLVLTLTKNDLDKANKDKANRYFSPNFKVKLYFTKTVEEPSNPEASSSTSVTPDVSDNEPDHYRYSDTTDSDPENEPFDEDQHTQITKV

[17] = molecular target: T1, Speckle-type POZ protein/PTEN (Homo sapiens); test: Inhibition of SPOP/PTEN interaction in human A498 cells assessed as increase in SPOP level at 1 to 50 uM incubated for 20 mins by DARTS based Western blot analysis; format: cell-based
Summary of the method: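 DARTS. Lysates of 1×10⁶ cells in TNC buffer, 120 μg per tube, incubated with compound at 0, 1, 5, 10 or 50 μM for 20 min at rt. Pronase digestion 10 min at rt (1:1000 for A498, 1:2000 for OS-RC-2), stopped with protease inhibitors, then SPOP western blot. Triplicate experiments.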

[18] = molecular target: Speckle-type POZ protein (Homo sapiens) (UniProt O43791); test: Inhibition of SPOP signalling in human A498 cells assessed as effect on total ERK level at 0.5 to 10 uM incubated for 12 hrs by Western blot analysis; format: cell-based; summary of the method: as §1
[19] = tested on: A498; test: Antiproliferative activity against human A498 cells assessed as reduction in cell viability at 30 uM incubated for 72 hrs by MTT assay relative to control; format: functional; conditions: A498, 72 h
Summary of the method: (§5)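 MTT read-out. Cells seeded at 1,000-2,200/well, grown 12 hr at 37 °C, then compound added for 72 hr. MTT for 4 hr, formazan dissolved in DMSO, absorbance at 490 nm. Untreated-cell OD taken as 100% proliferation; inhibition reported at 30 μM.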

[20] = molecular target: Speckle-type POZ protein (Homo sapiens) (UniProt O43791); test: Binding affinity to recombinant N-terminal GST/His-tagged SPOP (unknown origin) MATH binding domain expressed in Escherichia coli BL21 (DE3) assessed as change in melting temperature at 5 fold compound by SYPRO Orange dye based differential scanning fluorimetry (reference value: -1.7 degreeC)
[21] = molecular target: Speckle-type POZ protein (Homo sapiens) (UniProt O43791); test: Inhibition of SPOP signalling in human OS-RC2 cells assessed as effect on total AKT level at 0.5 to 15 uM incubated for 12 hrs by Western blot analysis; format: cell-based; summary of the method: as §1
[22] = tested on: A498; test: Inhibition of colony formation in human A498 cells at 1 to 5 uM incubated for 12 days by crystal violet dye based assay; format: functional, cell-based; summary of the method: as §3
[23] = tested on: OS-RC-2; test: Antiproliferative activity against human OS-RC2 cells assessed as reduction in cell viability at 30 uM incubated for 72 hrs by MTT assay relative to control; format: functional; conditions: OS-RC-2, 72 h; summary of the method: as §5
[24] = tested on: NCI-H1299; test: Cytotoxicity against human H1299 cells assessed as reduction in cell viability incubated for 72 hrs by MTT assay; format: cell-based; conditions: NCI-H1299, 72 h; summary of the method: as §2
[25] = tested on: A549; test: Cytotoxicity against human A549 cells assessed as reduction in cell viability incubated for 72 hrs by MTT assay; format: cell-based; conditions: A549, 72 h; summary of the method: as §2
[26] = molecular target: Speckle-type POZ protein (Homo sapiens) (UniProt O43791); test: Binding affinity to recombinant N-terminal GST/His-tagged MATH binding domain SPOP (unknown origin) expressed in Escherichia coli BL21 (DE3) assessed as change in melting temperature at 10 fold compound incubated for 15 mins by nano differential scanning fluorimetry (reference value: -1.7 degreeC)

Chain of Speckle-type POZ protein (Homo sapiens) (O43791 whole entry, the tested form may be a part): as the sequence (O43791 whole entry, looked up) above

inhibition [2]: inactive | inhibition [3]: inactive | ΔTm [4]: 4 °C | ΔTm [5]: 3.5 °C | inhibition [6]: Dose-dependent effect | inhibition [8]: Dose-dependent effect | inhibition [11]: Dose-dependent effect | inhibition [12]: Dose-dependent effect | inhibition [14]: inactive | inhibition [16]: Dose-dependent effect | inhibition [17]: Active | inhibition [18]: inactive | ΔTm [20]: 3.7 °C | inhibition [21]: inactive | ΔTm [26]: 3.1 °C
SMILES: Cc1cccn2c(=O)c3cc(C(=O)NCCN4CCN(C)CC4)c(=N)n(CCc4cccs4)c3nc12
Ratio IC50 [1]: >5 | IC50 [7]: 14.5 µM | IC50 [9]: 3.5 µM | inhibition [10]: Active | Ratio IC50 [13]: >5 | Ratio IC50 [15]: >5 | inhibition at 30 µM [19]: 85% | inhibition [22]: Active | inhibition at 30 µM [23]: 90% | IC50 [24]: 10.7 µM | IC50 [25]: 16.2 µM
